Article PMC5713684 (International Journal of Nanomedicine, 2017)
No end group written: not given here. *: point of attachment. Octanoyl = CCCCCCCC(=O)*

Assays:
[1] = Ghrl-stability evaluation; type: physicochemical; conditions: Ghrl 1 mg/mL, physiological pH, 4–60°C, up to 48 hours, HPLC/UV
How it was run: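 Ghrelin at 1 mg/mL was held at 4, 25, 37 and 60°C in water, PBS pH 7.4, HBSS pH 7.4 and pharmacopoeial buffers from pH 2 to 10.4 (PBS, acetate, phosphate, boric acid, borate). Samples were drawn at 0.5–6, 24 and 48 h. Remaining peptide was quantified by reversed-phase HPLC/UV on an ODS column at 37°C, using water/acetonitrile mobile phases with 0.1% TFA.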

[2] = cited from earlier work
[3] = Isothermal titration calorimetry of Ghrl with AL-free; type: binding; conditions: ITC, AL-free 10 mg/mL injected into Ghrl 1 mg/mL, PBS pH 7.4, 26°C, mean of n=2
How it was run: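 Empty anionic liposomes (10 mg/mL in PBS pH 7.4) were injected stepwise into ghrelin (1 mg/mL in PBS) in the measuring cell. Each injection lasted 14.5 s, with 600 s spacing until steady state. Solutions were degassed beforehand, water served as reference and stirring was 300 rpm. A PBS-only blank was titrated. Heats were fitted to a cumulative model for K, ΔG, ΔH and TΔS. The titration was done twice and averaged.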

[4] = human plasma; cited from earlier work

Q: With “ghrelin (GSS(Octanoyl)FLSPEHQRVQQRKESKKPPAKLQPR; UniProt Q9UBU3 24-51, looked up) [Ghrl]” as the substance, how does the “Stability of Ghrl on prolonged heating” value [1] read?
A: without any degradation

Q: And the isoelectric point [2]?
A: 11.5

Q: And the “Binding coefficient K” value [3]?
A: 0.875 mM⁻¹

Q: What about the “plasmatic half-life t½” value [4] of the same substance?
A: 9 to 13 min
